Measurements taken from ChEMBL document CHEMBL2321868, “The discovery of novel potent trans-3,4-disubstituted pyrrolidine inhibitors of the human aspartic protease renin from in silico three-dimensional (3D) pharmacophore searches” (J Med Chem, 2013).
The source made the active and inactive calls. No cut-off for these calls is given here.

Tests used:
[1] = target: 5-hydroxytryptamine receptor 2A (Homo sapiens, UniProt P28223); assay: Inhibition of 5-HT2A (unknown origin)
[2] = AUC (0 to 24 hrs) in jugular vein cannulated Sprague-Dawley rat at 6 mg/kg, po by HPLC-MS analysis; type: ADME, organism-based; set-up: time < 24 hr, dose 6 mg/kg, route oral; conditions: plasma
Procedure, shortened: (§1)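 Cannulated, fed Sprague–Dawley rats were given 2 mg/kg intravenously and 6 mg/kg orally. Oral bioavailability came from the two routes. t1/2, plasma clearance and Vdss were estimated. Oral Cmax and AUC were taken over 0–24 h.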

[3] = target: Voltage-gated inwardly rectifying potassium channel KCNH2 (Homo sapiens, UniProt Q12809); assay: Inhibition of human ERG by dofetilide binding assay
Procedure, shortened: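 hERG affinity from an in vitro dofetilide binding assay. The IC50 is the mean of two independent measurements.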

Rattus norvegicus [4] = assay: Antihypertensive activity in double transgenic rat overexpressing human renin and angiotensinogen assessed as reduction in mean arterial pressure at 6 to 30 mg/kg, po after 12 hrs; type: functional, organism-based; conditions: Artery
Procedure, shortened: (§2)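 Double-transgenic rats overexpressing human renin and human angiotensinogen, with telemetry. Each received a single oral dose of 6 or 30 mg/kg. The read-out was mean arterial pressure, reported as the peak change from dosing.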

[5] = Plasma clearance in Sprague-Dawley rat at 2 mg/kg, iv by HPLC-MS analysis; type: ADME, organism-based; set-up: dose 2 mg/kg, route intravenous; procedure, shortened: as §1
Beta-secretase 1 = Beta-secretase 1 (Homo sapiens, UniProt P56817); assay: Inhibition of human recombinant BACE-1 expressed in baculovirus-infected insect sf9 cells using RE( EDANS)-EVNLDAEF-K(DABSYL)-R as substrate incubated for 1 hr prior to substrate addition measured after 1 hr by FRET-based enzymatic assay
Rattus norvegicus [6] = assay: Antihypertensive activity in double transgenic rat overexpressing human renin and human angiotensinogen assessed as reduction in mean arterial pressure at 30 mg/kg, po; type: functional, Artery; procedure, shortened: as §2
Gastricsin = target: T1, Gastricsin (Homo sapiens, UniProt P20142); assay: Inhibition of human recombinant pepsin C expressed in Escherichia coli using Dabcyl-E-R-Nle-F-L-S-F-P-EDANS as substrate incubated for 1 hr prior to substrate addition measured after 1 hr by FRET-based enzymatic assay
T1 sequence (P20142 whole entry): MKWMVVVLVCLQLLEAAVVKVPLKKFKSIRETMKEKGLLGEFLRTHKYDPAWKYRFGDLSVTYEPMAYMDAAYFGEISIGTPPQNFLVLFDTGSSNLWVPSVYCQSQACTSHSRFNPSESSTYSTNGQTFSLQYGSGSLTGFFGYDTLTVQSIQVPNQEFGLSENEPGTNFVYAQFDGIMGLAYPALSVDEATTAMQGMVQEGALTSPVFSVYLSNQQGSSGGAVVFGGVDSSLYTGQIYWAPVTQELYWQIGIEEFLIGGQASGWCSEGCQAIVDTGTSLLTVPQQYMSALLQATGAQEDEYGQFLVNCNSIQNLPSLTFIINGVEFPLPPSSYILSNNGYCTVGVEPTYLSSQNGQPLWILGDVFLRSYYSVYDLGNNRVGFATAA

Cathepsin E = target: T2, Cathepsin E (Homo sapiens, UniProt P14091); assay: Inhibition of human recombinant cathepsin-E expressed in Escherichia coli using Ac- E-D(EDANS)-KPILFFRLG-K(Dabcyl)-E-Amid as substrate incubated for 1 hr prior to substrate addition measured after 1 hr by FRET-based enzymatic assay
T2 sequence (P14091 whole entry): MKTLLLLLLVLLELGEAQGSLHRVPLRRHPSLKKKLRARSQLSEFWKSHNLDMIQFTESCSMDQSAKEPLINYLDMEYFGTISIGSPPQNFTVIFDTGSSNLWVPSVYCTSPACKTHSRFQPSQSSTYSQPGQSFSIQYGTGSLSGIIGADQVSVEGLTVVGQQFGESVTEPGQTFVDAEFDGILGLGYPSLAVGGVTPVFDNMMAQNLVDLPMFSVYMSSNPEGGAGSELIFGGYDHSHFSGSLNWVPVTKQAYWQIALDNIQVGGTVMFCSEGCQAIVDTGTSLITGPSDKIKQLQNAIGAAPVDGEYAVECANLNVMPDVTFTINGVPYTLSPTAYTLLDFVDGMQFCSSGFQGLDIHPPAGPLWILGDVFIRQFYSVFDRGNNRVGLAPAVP

[7] = Volume of distribution at steady state in jugular vein cannulated Sprague-Dawley rat at 2 mg/kg, iv by HPLC-MS analysis; type: ADME, organism-based; set-up: dose 2 mg/kg, route intravenous; conditions: in vivo, read-out: Vdss; procedure, shortened: as §1
Rattus norvegicus [8] = assay: Antihypertensive activity in double transgenic rat overexpressing human renin and human angiotensinogen assessed as reduction in mean arterial pressure at 6 mg/kg, po; type: functional, Artery; procedure, shortened: as §2
Renin = target: T3, Renin (Homo sapiens, UniProt P00797); assay: Inhibition of renin in human plasma using RE(EDANS)IHPFHLVIHTK(Dabcyl)R as substrate incubated for 1 hr prior to substrate addition measured after 2 hrs by FRET-based enzymatic assay
T3 sequence (P00797 whole entry): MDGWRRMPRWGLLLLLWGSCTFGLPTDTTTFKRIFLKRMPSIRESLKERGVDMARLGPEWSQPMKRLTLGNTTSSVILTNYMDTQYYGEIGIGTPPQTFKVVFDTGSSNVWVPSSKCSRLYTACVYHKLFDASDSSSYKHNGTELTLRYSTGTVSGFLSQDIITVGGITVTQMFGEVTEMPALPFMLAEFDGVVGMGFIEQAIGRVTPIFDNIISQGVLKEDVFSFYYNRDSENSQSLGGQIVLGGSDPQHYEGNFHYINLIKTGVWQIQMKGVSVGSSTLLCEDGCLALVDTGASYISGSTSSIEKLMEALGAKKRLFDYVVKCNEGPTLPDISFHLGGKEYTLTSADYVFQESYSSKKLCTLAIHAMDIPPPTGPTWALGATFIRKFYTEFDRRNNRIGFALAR
Procedure, shortened: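 Renin activity measured in the presence of human plasma by FRET cleavage of the quenched peptide substrate. IC50 is the half-maximal inhibition.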

[9] = target: T4, 5-hydroxytryptamine receptor 1A (Homo sapiens, UniProt P08908); assay: Inhibition of 5-HT1A (unknown origin)
T4 sequence (P08908 whole entry): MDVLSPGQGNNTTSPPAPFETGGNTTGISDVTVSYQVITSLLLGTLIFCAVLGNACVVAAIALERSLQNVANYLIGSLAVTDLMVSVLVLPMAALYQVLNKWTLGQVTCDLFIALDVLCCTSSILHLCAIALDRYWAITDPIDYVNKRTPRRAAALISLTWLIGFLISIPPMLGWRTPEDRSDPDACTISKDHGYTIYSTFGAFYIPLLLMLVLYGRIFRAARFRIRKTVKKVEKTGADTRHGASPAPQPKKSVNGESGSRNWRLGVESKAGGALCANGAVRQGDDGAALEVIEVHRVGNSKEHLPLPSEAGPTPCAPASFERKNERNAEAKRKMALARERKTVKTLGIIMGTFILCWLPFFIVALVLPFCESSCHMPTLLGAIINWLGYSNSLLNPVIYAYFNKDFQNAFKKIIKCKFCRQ

[10] = Cmax in jugular vein cannulated Sprague-Dawley rat at 6 mg/kg, po by HPLC-MS analysis; type: ADME, organism-based; set-up: dose 6 mg/kg, route oral; conditions: in vivo; procedure, shortened: as §1
[11] = Half life in jugular vein cannulated Sprague-Dawley rat at 2 mg/kg, iv by HPLC-MS analysis; type: ADME, organism-based; set-up: dose 2 mg/kg, route intravenous; conditions: in vivo; procedure, shortened: as §1

Voltage-gated inwardly rectifying potassium channel KCNH2, sequence (Q12809 whole entry): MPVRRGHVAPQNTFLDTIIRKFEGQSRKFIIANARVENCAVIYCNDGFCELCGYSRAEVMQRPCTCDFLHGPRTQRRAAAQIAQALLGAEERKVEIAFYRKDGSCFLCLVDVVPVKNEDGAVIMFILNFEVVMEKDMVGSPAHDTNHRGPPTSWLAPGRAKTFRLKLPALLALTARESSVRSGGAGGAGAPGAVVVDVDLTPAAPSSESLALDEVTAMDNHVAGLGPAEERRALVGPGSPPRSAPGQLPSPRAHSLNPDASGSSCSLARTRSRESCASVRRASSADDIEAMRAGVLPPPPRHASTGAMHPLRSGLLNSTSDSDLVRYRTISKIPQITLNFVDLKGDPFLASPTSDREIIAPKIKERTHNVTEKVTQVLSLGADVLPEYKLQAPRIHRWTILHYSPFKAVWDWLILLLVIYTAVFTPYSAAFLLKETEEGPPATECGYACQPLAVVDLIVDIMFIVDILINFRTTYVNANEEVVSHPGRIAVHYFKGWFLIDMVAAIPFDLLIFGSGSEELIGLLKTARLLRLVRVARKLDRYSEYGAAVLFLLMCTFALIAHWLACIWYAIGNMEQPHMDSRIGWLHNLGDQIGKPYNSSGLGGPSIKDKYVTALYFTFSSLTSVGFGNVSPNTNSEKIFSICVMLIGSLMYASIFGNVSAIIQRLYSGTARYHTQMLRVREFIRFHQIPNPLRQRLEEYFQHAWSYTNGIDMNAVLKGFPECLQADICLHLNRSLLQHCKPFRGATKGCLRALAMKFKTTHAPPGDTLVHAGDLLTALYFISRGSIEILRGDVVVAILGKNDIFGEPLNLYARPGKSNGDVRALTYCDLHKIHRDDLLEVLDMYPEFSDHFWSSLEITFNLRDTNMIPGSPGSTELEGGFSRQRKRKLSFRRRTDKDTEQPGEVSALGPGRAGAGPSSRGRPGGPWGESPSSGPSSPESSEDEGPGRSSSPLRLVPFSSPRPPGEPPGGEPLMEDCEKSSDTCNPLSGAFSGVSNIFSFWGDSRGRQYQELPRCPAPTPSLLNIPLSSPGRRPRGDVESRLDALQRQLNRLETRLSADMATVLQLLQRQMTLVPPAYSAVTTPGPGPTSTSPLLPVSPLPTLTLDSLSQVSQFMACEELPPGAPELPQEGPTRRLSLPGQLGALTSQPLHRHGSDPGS
5-hydroxytryptamine receptor 2A, sequence (P28223 whole entry): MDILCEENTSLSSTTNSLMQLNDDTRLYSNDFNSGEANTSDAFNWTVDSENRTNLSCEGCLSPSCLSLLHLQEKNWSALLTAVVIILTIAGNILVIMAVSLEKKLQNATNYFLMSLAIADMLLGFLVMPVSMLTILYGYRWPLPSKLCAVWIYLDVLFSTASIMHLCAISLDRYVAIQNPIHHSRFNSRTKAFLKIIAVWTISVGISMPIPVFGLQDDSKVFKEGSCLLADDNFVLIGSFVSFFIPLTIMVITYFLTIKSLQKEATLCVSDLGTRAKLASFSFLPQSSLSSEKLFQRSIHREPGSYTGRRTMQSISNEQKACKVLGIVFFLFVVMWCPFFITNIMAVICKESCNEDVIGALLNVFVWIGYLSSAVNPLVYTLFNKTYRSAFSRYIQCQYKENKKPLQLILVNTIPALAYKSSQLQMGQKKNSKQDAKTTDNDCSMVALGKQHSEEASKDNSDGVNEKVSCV
Beta-secretase 1, sequence (P56817 whole entry): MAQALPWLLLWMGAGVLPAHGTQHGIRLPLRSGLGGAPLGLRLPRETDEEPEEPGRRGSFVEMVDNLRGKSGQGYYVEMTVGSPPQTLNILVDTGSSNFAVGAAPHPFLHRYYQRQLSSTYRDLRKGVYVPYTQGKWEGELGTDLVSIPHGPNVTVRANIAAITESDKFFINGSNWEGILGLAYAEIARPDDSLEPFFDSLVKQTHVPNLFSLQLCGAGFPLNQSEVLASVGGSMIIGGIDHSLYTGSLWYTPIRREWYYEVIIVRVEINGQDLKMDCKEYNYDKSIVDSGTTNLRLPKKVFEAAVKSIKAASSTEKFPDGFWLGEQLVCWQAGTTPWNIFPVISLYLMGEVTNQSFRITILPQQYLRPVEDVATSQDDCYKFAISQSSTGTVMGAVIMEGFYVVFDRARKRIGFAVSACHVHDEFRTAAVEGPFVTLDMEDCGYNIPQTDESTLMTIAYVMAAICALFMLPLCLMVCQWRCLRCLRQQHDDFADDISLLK

`COCCCOc1cc(C(=O)N(C[C@@H]2CNC[C@H]2Cc2ccccc2)C(C)C)ccc1OC.Cl` gave an IC50 [1] of over 1 µM, an AUC(0-t) at 24 h [2] of 4.81 µM·h and an IC50 [3] of 14.5 µM. The Activity (Rattus norvegicus [4]) was “Active”, the clearance [5] was 25 mL/min/kg and the IC50 (Beta-secretase 1) was over 30 µM. The Activity (Rattus norvegicus [6]) was 35 mmHg, the IC50 (Gastricsin) was over 30 µM and the IC50 (Cathepsin E) was over 30 µM. For the same molecule, the Vd [7] was 2.8 L/kg, the Activity (Rattus norvegicus [8]) was 15 mmHg and the IC50 (Renin) was 0.3 µM. For the same molecule, the IC50 [9] was over 1 µM, the Cmax [10] was 1310 nM and the half-life [11] was 2 h.
